Measured values taken from ChEMBL document CHEMBL4014338, “Discovery of Small Molecules as Multi-Toll-like Receptor Agonists with Proinflammatory and Anticancer Activities” (J Med Chem, 2017).

What was measured:
[1] = target: Toll-like receptor 3 (Homo sapiens) (UniProt O15455); assay: Agonist activity at human TLR3 expressed in HEK293 cells assessed as induction of NF-kB activation-mediated SEAP production at 25 uM after 24 hrs by HTS assay relative to control; format: cell-based
Outline: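 hTLR3 HEK293 SEAP reporter cells seeded at 5 × 10^4 cells/well for 24 h, exposed to 25 μM for 24 h. Supernatant SEAP detected with QUANTI-Blue (1 h, 37 °C, OD 620 nm). Activation normalized to untreated cells and expressed as fold change.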

Toll-like receptor 2 = Toll-like receptor 2 (Homo sapiens, UniProt O60603); assay: Agonist activity at human TLR2 expressed in HEK293 cells assessed as induction of NF-kB activation-mediated SEAP production after 24 hrs by HTS assay; format: cell-based
Outline: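 Stable HEK293 lines expressing a single hTLR plus a SEAP reporter, grown in DMEM/10% FBS with selective antibiotics. Seeded at 5 × 10^4 cells/well for 24 h at 37 °C, then treated 24 h. Supernatant mixed with QUANTI-Blue, 1 h at 37 °C, OD 620 nm. Cognate agonists: Pam3CSK4 (TLR2), poly I:C (TLR3), LPS (TLR4), FLA-BS (TLR5), R848 (TLR7). EC50 as mean ± SD.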

Toll-like receptor 9 = target: T1, Toll-like receptor 9 (Homo sapiens, UniProt Q9NR96); assay: Agonist activity at human TLR9 expressed in HEK293 cells assessed as induction of NF-kB activation-mediated SEAP production after 24 hrs by HTS assay; format: cell-based
T1 sequence (Q9NR96 whole entry): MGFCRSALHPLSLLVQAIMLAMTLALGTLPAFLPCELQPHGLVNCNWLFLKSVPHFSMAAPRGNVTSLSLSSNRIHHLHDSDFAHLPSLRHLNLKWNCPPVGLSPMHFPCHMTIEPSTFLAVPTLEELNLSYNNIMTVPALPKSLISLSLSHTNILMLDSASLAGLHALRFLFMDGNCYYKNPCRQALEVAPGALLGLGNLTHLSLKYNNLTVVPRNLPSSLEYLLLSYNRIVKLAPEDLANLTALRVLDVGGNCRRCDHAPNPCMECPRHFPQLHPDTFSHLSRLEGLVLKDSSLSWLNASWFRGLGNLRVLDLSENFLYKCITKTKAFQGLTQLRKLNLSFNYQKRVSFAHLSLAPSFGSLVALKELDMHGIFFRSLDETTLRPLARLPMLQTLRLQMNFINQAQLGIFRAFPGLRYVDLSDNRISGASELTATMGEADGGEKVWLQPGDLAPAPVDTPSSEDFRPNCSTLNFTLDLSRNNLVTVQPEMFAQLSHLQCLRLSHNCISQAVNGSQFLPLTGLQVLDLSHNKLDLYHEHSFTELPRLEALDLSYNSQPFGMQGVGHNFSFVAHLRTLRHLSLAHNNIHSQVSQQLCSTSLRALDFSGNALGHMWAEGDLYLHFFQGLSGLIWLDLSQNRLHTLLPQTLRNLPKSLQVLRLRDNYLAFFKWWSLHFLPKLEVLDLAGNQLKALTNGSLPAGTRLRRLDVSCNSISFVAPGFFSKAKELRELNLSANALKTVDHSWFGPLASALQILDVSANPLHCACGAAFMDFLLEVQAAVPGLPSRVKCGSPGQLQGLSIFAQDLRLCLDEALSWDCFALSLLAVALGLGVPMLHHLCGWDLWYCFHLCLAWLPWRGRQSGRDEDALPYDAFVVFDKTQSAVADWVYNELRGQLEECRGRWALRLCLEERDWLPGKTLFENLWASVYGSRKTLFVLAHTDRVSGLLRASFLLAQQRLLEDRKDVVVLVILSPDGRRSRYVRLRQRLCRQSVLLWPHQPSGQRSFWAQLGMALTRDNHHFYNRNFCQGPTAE
Outline: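 HEK293 cells stably expressing human TLR8 or TLR9 plus an NF-κB-inducible SEAP reporter, seeded at 5 × 10^4 cells/well for 24 h, then treated for 24 h. Supernatant incubated with QUANTI-Blue at 37 °C for 1 h and OD read at 620 nm. Positive controls were R848 (TLR8) and ODN2006 (TLR9). EC50 reported as mean ± SD.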

[2] = target: T2, Toll-like receptor 3/8/9 (Homo sapiens) (UniProt O15455+Q9NR96+Q9NR97); assay: Agonist activity at TLR3/TLR8/TLR9 in human THP1 cells assessed as increase in TNFalpha production after 24 hrs by ELISA; format: cell-based
Outline: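 THP-1 cells (1.5 × 10^6/well) in RPMI 1640 with 10% FBS, differentiated with PMA (20 nM) for 2 days, then 24 h in fresh medium; nonadherent cells removed. Compound added at indicated concentrations for 24 h. Supernatant TNF-α measured by ELISA. Reference ligands were poly I:C, R848 and CpG ODN2006.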

[3] = target: T2, Toll-like receptor 3/8/9 (Homo sapiens); assay: Agonist activity at TLR3/TLR8/TLR9 in human THP1 cells assessed as increase in TNFalpha mRNA level after 12 hrs by qRT-PCR method; format: cell-based
Outline: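 THP-1 cells (1.5 × 10^6/well) differentiated with PMA (20 nM) for 2 days, then 24 h in fresh RPMI 1640; nonadherent cells removed. Treated with indicated compound concentrations for 12 h, washed with PBS, and mRNA measured by qRT-PCR. Expressed as fold change versus untreated control, poly I:C (5 μg/mL) as reference. Mean ± SD of three independent experiments.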

HeLa [4] = assay: Antiproliferative activity against human HeLa cells after 24 hrs by WST1 assay; format: functional, cell-based
Outline: (§1)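 Cells seeded at 5 × 10^3/well and left 24 h, then given a concentration series for 24, 48 or 72 h. WST-1 reagent added and incubated at 37 °C for 30 min–2 h until color change; absorbance 450 nm. Growth inhibition = (1 − [sample − background]/[control − background]) × 100. IC50 mean ± SD, three cell preparations.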

HeLa [5] = assay: Antiproliferative activity against human HeLa cells after 48 hrs by WST1 assay; format: functional, cell-based; outline: as §1
HeLa [6] = assay: Antiproliferative activity against human HeLa cells after 72 hrs by WST1 assay; format: functional, cell-based; outline: as §1
HeLa [7] = assay: Cell cycle arrest in human HeLa cells assessed as accumulation at S phase at 10 uM after 24 hrs by propidium iodide staining based flow cytometry (reference value: 31%); format: functional
HeLa [8] = assay: Cell cycle arrest in human HeLa cells assessed as accumulation at G2/M phase at 20 uM after 24 hrs by propidium iodide staining based flow cytometry (reference value: 17%); format: functional
HeLa [9] = assay: Cell cycle arrest in human HeLa cells assessed as accumulation at G0/G1 phase at 30 uM after 24 hrs by propidium iodide staining based flow cytometry (reference value: 52%); format: functional
HeLa [10] = assay: Cell cycle arrest in human HeLa cells assessed as accumulation at S phase at 30 uM after 24 hrs by propidium iodide staining based flow cytometry (reference value: 31%); format: functional
HeLa [11] = assay: Cell cycle arrest in human HeLa cells assessed as accumulation at G0/G1 phase at 40 uM after 24 hrs by propidium iodide staining based flow cytometry (reference value: 52%); format: functional
HeLa [12] = assay: Cell cycle arrest in human HeLa cells assessed as accumulation at S phase after 24 hrs by propidium iodide staining based flow cytometry; format: functional

T2 sequence (O15455 whole entry, looked up, one chain of several): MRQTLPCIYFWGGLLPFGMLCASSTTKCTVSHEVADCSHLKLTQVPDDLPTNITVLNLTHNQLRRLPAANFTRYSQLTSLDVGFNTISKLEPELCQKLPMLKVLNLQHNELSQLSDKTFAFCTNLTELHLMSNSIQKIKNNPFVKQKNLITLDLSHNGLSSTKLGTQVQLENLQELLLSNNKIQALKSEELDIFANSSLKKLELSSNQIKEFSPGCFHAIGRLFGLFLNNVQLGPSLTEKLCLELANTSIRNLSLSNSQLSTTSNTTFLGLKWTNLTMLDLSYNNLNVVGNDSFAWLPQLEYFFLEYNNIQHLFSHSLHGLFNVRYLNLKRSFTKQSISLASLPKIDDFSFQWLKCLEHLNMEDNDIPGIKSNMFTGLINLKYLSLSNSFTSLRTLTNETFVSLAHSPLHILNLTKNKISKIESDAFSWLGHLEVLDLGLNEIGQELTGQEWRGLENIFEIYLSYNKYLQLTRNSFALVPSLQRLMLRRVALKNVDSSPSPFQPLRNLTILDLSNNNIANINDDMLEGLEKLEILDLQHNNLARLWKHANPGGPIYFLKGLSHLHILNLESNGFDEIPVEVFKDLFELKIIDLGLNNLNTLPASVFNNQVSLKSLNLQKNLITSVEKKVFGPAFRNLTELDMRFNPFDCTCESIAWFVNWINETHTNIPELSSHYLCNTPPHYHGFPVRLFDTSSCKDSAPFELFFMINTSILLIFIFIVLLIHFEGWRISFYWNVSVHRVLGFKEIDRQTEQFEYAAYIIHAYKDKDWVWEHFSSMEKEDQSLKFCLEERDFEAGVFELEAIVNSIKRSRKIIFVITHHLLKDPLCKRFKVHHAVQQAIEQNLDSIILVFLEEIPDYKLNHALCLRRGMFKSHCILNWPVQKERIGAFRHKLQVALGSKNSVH
T2 sequence (Q9NR97 whole entry, looked up, one chain of several): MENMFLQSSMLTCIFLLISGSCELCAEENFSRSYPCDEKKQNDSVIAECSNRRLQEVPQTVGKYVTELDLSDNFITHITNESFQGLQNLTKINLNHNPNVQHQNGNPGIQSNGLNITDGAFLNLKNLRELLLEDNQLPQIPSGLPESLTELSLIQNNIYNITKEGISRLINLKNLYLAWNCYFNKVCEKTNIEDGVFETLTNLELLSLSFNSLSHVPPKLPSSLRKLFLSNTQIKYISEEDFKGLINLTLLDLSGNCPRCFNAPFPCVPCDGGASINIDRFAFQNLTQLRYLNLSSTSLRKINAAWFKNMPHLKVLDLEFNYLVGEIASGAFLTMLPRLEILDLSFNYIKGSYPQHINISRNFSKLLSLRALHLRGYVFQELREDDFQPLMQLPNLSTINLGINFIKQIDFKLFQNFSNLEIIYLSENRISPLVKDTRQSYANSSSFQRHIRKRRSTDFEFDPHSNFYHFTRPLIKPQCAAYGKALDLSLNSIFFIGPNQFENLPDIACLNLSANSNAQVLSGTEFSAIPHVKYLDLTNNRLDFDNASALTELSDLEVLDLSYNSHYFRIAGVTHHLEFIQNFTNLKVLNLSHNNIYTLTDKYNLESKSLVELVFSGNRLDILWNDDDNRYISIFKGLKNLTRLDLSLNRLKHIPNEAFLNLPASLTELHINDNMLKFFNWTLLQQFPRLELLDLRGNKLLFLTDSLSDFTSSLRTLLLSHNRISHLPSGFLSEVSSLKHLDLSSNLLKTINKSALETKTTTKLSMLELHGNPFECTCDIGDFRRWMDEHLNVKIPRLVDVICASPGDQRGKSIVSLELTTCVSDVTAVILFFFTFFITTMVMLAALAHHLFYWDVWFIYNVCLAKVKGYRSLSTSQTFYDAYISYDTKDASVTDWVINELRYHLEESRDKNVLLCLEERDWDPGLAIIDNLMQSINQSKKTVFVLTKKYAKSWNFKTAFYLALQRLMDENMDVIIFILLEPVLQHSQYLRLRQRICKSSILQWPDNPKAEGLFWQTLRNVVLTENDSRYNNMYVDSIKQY
Chain of Toll-like receptor 3 (Homo sapiens) (O15455 whole entry): as the sequence (O15455 whole entry, looked up, one chain of several) above
Chain of Toll-like receptor 2 (O60603 whole entry): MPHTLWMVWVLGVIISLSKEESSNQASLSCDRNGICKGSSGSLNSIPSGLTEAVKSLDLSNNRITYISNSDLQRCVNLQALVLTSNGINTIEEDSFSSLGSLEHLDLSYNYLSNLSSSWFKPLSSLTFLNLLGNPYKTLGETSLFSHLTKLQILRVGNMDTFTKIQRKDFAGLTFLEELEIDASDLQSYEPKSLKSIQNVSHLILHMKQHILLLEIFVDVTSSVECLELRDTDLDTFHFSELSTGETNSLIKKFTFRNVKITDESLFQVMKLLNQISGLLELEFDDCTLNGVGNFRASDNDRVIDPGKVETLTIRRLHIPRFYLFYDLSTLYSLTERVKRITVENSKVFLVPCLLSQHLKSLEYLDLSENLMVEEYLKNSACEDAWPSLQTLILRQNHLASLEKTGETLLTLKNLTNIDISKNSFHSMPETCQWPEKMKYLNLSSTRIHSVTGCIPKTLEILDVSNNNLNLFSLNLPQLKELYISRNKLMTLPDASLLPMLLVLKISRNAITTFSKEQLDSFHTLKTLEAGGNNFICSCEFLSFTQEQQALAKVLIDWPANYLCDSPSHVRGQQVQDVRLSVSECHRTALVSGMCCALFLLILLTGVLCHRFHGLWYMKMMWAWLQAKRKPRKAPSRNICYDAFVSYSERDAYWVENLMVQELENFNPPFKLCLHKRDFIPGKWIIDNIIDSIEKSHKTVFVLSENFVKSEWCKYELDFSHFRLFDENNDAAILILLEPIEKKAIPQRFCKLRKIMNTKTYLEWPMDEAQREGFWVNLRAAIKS

`O=[N+]([O-])c1ccc(COc2cc3c(cc2OCc2ccc([N+](=O)[O-])cc2)OC2(C=C3)CCOCC2)cc1` was tested, and the fold change (FC) [1] was 13.9, the EC50 (Toll-like receptor 2) was > 100 µM and the EC50 (Toll-like receptor 9) was 5.66 µM. For the same compound, the Activity [2] was “Dose-dependent effect”, the Activity [3] was “Dose-dependent effect” and the Activity (HeLa [4]) was “Dose-dependent effect”. For the same compound, the IC50 (HeLa [4]) was 38.6 µM, the Activity (HeLa [5]) was “Dose-dependent effect” and the IC50 (HeLa [5]) was 15.8 µM. For the same compound, the Activity (HeLa [6]) was “Dose-dependent effect”, the IC50 (HeLa [6]) was 2.71 µM and the Activity (HeLa [7]) was 35%. It also gave an Activity (HeLa [8]) of 20%, an Activity (HeLa [9]) of 41% and an Activity (HeLa [10]) of 39%. The Activity (HeLa [11]) was 40% and the Activity (HeLa [12]) was “Dose-dependent effect”.
